Screening data (PubChem BioAssay)
Only some compounds are listed: those with a hit (about 2% of all), similar ones and a draw of the others.
EBV LMP1 NFkB = EBV LMP1-driven NF-kappaB luciferase reporter inhibitors, primary screen, cell-based, luminescence, single point | inhibition, % at 12.5 µM | hit rate 0.69% among 350,000 | AID 504558, 2011 | LMP1-induced NF-kappaB luciferase reporter cells; in the data active = inhibition above about 41%;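 also: 0% = neutral control wells and 100% = reference inhibitor control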
TROY signal inh = inhibitors of TROY-driven NF-kB signaling, primary screen, Q293 LMP1-TROYcd cells, NF-kB luciferase, uHTS. inhibition, % at 10 µM. Q293 LMP1-TROYcd NF-kB luciferase reporter, 4 h. hit rate 0.98% among 360,000. AID 1347056, 2019;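 active = compounds whose plate-normalised and pattern-corrected inhibition of the luciferase reporter signal at the single screening dose is 50% or more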
HIF activator = HIF pathway transcriptional activators, primary screen, cell-based, U2OS HRE-luciferase, luminescence; U2OS HRE-luciferase reporter; normalized: DMSO 0%, desferrioxamine 100%; activation, % at 7.5 µM (by protocol); hit rate 0.32% among 300,000; AID 1910, 2009;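 active = mean activation of at least 10% of the iron chelator positive control signal, with at least half of replicates also reaching 10%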
NR2E3 ag-1 = inhibitors of NR2E3-RetCOR corepressor binding, primary screen, NR2E3 agonist project, biochemical, TR-FRET, GST-NR2E3, biotin-RetCOR. 1536-well. inhibition of corepressor binding, % at 4.78 µM. hit rate 0.12% among 320,000. AID 2300, 2010;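 active = percent inhibition above the cutoff of mean plus 3 SD of all tested compounds, set per screening campaign, cut at about 20% in these data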;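 also: 0% = DMSO wells and 100% = biotin wells as full block of FRET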
Target sequence (Q9Y5X4 whole entry, looked up): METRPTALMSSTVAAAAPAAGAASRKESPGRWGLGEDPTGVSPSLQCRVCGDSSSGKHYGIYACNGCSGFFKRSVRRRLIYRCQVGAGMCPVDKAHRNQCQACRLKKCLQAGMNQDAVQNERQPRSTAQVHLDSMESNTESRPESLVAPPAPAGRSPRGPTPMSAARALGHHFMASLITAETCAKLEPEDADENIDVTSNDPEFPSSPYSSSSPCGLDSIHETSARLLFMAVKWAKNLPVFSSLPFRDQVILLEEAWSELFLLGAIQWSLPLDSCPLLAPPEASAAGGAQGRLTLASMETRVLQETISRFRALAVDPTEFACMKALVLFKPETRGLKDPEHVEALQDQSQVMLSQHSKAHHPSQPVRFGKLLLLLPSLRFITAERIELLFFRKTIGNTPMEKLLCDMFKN
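Test system – NR2E3–RetCOR corepressor complex · Quantity – NR2E3 fusion 1.35 nM · Buffer or medium – Tris pH 7.5 · Incubation – Compound–protein incubation for 5 h at 4 °C · Technique – TR-FRET, Eu(K)-anti-GST donor, streptavidin-D2 acceptor, ex 340, em 617/671 nm · Evaluation – percent inhibition of 671/617 nm emission ratio versus biotin and DMSO controls · Plate – 1536-well format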
NR2E3 ag-2 = NR2E3 agonists in two-hybrid cells, primary screen, cell-based, luminescence, CHO-S, Gal4-NCOR/VP16-NR2E3; hit rate 0.35% among 360,000; luciferase; inhibition of corepressor binding, % at 3.98 µM;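 active = inhibition above the mean of all tested compounds plus 3 SD, cut at about 70% in these data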;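 also: 0% = DMSO with NR2E3 transfected cells and 100% = cells lacking NR2E3 construct; higher means lower luciferase signal from less NR2E3 corepressor binding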
NR2E3 ag conf = NR2E3 agonist confirmation in cells, cell-based, luminescence, CHO-S two-hybrid; inhibition, % at 3.98 µM; hit rate 51% among 2,300; shares compounds with NR2E3 ag-2; CHO-S mammalian two-hybrid NR2E3-NCOR, luciferase luminescence;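 active = average inhibition above a cutoff equal to the mean inhibition of all tested compounds plus one SD, cut at about 70% in these data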;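 also: 0% = DMSO in NR2E3 cells and 100% = DMSO in cells lacking NR2E3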
GAL4-VP16 luc = GAL4-VP16 reporter modulators, confirmation, counter-screen for NR2E3 agonist project, cell-based, luminescence, CHO-S, high throughput; AID 624379, 2012; hit rate 29% among 2,300; inhibition, % at 3.98 µM; CHO-S GAL4-VP16 luciferase reporter; shares compounds with NR2E3 ag-2;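 active = mean inhibition above a cutoff equal to the average over all tested compounds plus one standard deviation, cut at about 70% in these data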;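 also: luciferase from a UAS reporter driven by GAL4-VP16 transactivation; 0% = DMSO with VP16-transfected cells and 100% = DMSO with cells lacking VP16; higher means less reporter light so more repression of VP16 activity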
An asterisk follows results filed as active; nt = no result shown.

SMILES	EBV LMP1 NFkB	TROY signal inh	HIF activator	NR2E3 ag-1	NR2E3 ag-2	NR2E3 ag conf	GAL4-VP16 luc
COc1ccc(Cl)cc1NC(=O)CSc1nc2ccsc2c(=O)n1CC1CCC(C(=O)O)CC1 (stereo not drawn)	-2.3	8.4	-1.2	1.6	0.7	nt	nt
COc1cc(O)c(C(CC(=O)N2CCOCC2)c2cc(OC)c(OC)c(OC)c2)c(OC)c1 (stereo not drawn)	3.7	-0.7	-0.3	nt	-17.7	nt	nt
Cc1ccc(F)cc1-c1cc2nc(NCCCN(C)C)n(C)c(=O)c2s1	nt	4.0	nt	nt	-12.4	nt	nt
CN(C)c1ccc(C(=O)N2CCCC(N3CCN(Cc4ccc5c(c4)OCO5)CC3)C2)cc1 (stereo not drawn)	2.7	-6.8	-0.5	nt	-65.4	nt	nt
O=C(NCCc1ccccc1F)c1ccc2c(c1)OCCO2	84.7*	85.8*	-5.9	0.6	72.2*	64.8	40.9
CCC(C)(C)NC(=O)/C=C/c1cnc2ccccc2n1	5.6	-58.4	2.0	0.1	-74.3	nt	nt
CCCCCCCCCCOC(=O)Cn1c(COc2ccccc2OC)[n+](C)c2ccccc21	32.8	61.2*	1.1	-0.1	47.9	95.0*	68.9
Cc1cc(CSc2nc(C)cc(=O)[nH]2)c2ncccc2c1	-38.0	-14.5	-0.4	-3.2	85.8*	93.6*	72.3*
CC1=NOC(=O)/C1=C\c1ccc(-c2ccc(Cl)c(C(=O)O)c2)o1	-9.4	19.7	-0.7	nt	7.9	nt	nt
CN(C)CCN(C(=O)c1ccc(N2C(=O)CCC2=O)cc1)c1nc2cc3c(cc2s1)OCCO3	nt	nt	1.8	0.8	nt	nt	nt
CCOCCCn1c(SCC(=O)Nc2cccc(S(=O)(=O)NC3=NCCCCC3)c2)nc2ccccc2c1=O	7.9	13.9	0.2	-0.2	-14.1	nt	nt
CC1(C(=O)NCc2ccncc2)Cc2c(-c3cccc(C(F)(F)F)c3)ccnc2O1 (stereo not drawn)	nt	-4.5	nt	nt	20.6	nt	nt
NC(=O)c1ccccc1NC(=O)c1ccccc1Cl	-0.5	4.5	-0.4	0.1	-6.1	nt	nt
O=C(Nc1cccc(Cl)c1)c1cccc(Oc2ccc([N+](=O)[O-])cc2Cl)c1	5.0	43.5	-0.1	1.9	-0.1	nt	nt
COc1ccc(CN2CCN(S(=O)(=O)c3ccccc3)CC2)c(OC)c1OC	0.6	2.6	-0.5	4.4	16.4	nt	nt
C=CCNC(=S)NNC(=O)c1ccc([N+](=O)[O-])cc1	1.2	11.3	-0.3	1.6	-3.4	nt	nt
CCc1nc(CN2CCN(c3cc(C(F)(F)F)ccn3)CC2)c(C)[nH]1	nt	14.2	0.4	5.7	-1.1	nt	nt
CCN(CC)C(=O)C1CCN(S(=O)(=O)c2ccc3oc4ccccc4c3c2)CC1	6.7	26.8	nt	-0.4	76.8*	64.8	58.4
CC(=NNC(=S)N1CCN(c2ccccn2)CC1)c1nccs1	74.3*	12.8	nt	nt	90.0*	41.9	46.3
COc1ccc(NC(=O)c2ccc(-c3ccccc3)cc2)cc1NS(=O)(=O)c1ccc(F)cc1	27.0	31.4	-0.5	0.3	68.8	-4.8	21.1
CN(Cc1ccccc1F)c1cc2c(c3c1ccn3C)C1CCC2C1 (stereo not drawn)	nt	2.1	nt	nt	-5.2	nt	nt
Cc1ccc(S(=O)(=O)NCCC2=CCCCC2)cc1C(N)=O	11.0	34.6	0.6	-0.9	75.0*	83.8*	62.0
Cc1cc(N/N=C/c2ccc(F)cc2)nc(-n2nc(C)cc2C)n1	nt	4.4	0.2	-0.9	94.4*	2.8	24.9
CCOCCCNC(=O)c1ccc(/C=C2\Oc3ccccc3N(C)C2=O)cc1	-1.8	-0.4	-9.2	-1.9	-128.5	nt	nt
CNC(=O)CCCN1C(=O)c2ccccc2Sc2ncccc21	8.6	19.9	0.3	-2.2	-19.9	nt	nt
SMILES	EBV LMP1 NFkB	TROY signal inh	HIF activator	NR2E3 ag-1	NR2E3 ag-2	NR2E3 ag conf	GAL4-VP16 luc
Cc1ccc(CNS(=O)(=O)c2ccc(-c3cnc(C4CC4)o3)cc2)cc1	3.3	16.8	0.7	0.7	70.5*	55.2	34.7
CCOC(=O)C1=C[C@@H](CC)N(S(=O)(=O)c2ccccc2)[C@H]1c1ccccc1	nt	15.6	nt	nt	2.4	nt	nt
CC(C)Cn1c(=S)[nH]c2cc(C(=O)NCc3ccccc3F)ccc2c1=O	10.6	22.9	nt	4.9	17.4	nt	nt
O=C(NCCN1CCOCC1)/C(=C/c1ccco1)NC(=O)c1ccccc1	-3.9	13.5	-0.6	1.1	-26.2	nt	nt
CCOc1ccccc1-n1c(SCC(=O)Nc2ccccc2C(=O)O)nc2ccccc2c1=O	20.6	77.9*	0.5	2.9	49.9	48.0	15.4
Cc1ccc(/C=C2\SC(=S)N(CCCC(=O)Nc3cccc(C(=O)O)c3)C2=O)cc1	7.6	-22.4	-0.5	1.8	84.8*	40.4	89.2*
CCCS(=O)(=O)NC(=O)C1(C)CCCN(C(=O)c2ccc(C(F)(F)F)nc2C)C1 (stereo not drawn)	nt	-4.5	nt	nt	-4.7	nt	nt
Cc1ccc(-c2csc(N3CCC(NS(=O)(=O)c4ccc5c(c4)OCCO5)CC3)n2)cc1	30.3	15.5	-0.8	0.4	88.6*	99.1*	89.4*
CCc1ccc(NC(=O)CSc2nc(CSc3ccc(C)cc3)cc(=O)[nH]2)cc1	-2.5	8.3	0.4	4.8	-16.6	nt	nt
O=C(Nc1cccc(Cl)c1)c1cc(N=Nc2ccc([N+](=O)[O-])cc2Cl)ccc1O	2.6	39.2	-21.8	2.5	71.3*	100.3*	92.4*
Cc1nn(C)c(C)c1/C=C/C(=O)c1ccc(Cl)cc1Cl	7.6	13.8	0.6	2.9	75.7*	99.6*	85.0*
CC(=O)Nc1c([N+](=O)[O-])cc2[nH]c(=O)[nH]c2c1[N+](=O)[O-]	-9.5	-6.7	0.0	-0.9	15.2	nt	nt
O=C(Nc1ccc(C(=O)N2CCOCC2)cc1)c1ccccc1Cl	-8.2	2.6	nt	nt	-12.8	nt	nt
CC(Oc1ccccc1)c1nnc(N)s1 (stereo not drawn)	-7.7	-10.1	0.7	-0.4	25.2	nt	nt
